Measurements: ChEMBL document CHEMBL3244114, “Synthesis of 11 beta,13 beta- and 13 beta,16 beta-propano steroids: probes of hormonal activity” (J Med Chem, 1979)
The source made the active and inactive calls. The calls are words filed in the database; no cut-off is given here.

Experiments:
[1] = target: T1, Progesterone receptor (Oryctolagus cuniculus) (UniProt P06186); test: Binding affinity to progesterone receptor in rabbit uterine cytosol relative to progesterone; settings: Uterus
T1 sequence (whole entry): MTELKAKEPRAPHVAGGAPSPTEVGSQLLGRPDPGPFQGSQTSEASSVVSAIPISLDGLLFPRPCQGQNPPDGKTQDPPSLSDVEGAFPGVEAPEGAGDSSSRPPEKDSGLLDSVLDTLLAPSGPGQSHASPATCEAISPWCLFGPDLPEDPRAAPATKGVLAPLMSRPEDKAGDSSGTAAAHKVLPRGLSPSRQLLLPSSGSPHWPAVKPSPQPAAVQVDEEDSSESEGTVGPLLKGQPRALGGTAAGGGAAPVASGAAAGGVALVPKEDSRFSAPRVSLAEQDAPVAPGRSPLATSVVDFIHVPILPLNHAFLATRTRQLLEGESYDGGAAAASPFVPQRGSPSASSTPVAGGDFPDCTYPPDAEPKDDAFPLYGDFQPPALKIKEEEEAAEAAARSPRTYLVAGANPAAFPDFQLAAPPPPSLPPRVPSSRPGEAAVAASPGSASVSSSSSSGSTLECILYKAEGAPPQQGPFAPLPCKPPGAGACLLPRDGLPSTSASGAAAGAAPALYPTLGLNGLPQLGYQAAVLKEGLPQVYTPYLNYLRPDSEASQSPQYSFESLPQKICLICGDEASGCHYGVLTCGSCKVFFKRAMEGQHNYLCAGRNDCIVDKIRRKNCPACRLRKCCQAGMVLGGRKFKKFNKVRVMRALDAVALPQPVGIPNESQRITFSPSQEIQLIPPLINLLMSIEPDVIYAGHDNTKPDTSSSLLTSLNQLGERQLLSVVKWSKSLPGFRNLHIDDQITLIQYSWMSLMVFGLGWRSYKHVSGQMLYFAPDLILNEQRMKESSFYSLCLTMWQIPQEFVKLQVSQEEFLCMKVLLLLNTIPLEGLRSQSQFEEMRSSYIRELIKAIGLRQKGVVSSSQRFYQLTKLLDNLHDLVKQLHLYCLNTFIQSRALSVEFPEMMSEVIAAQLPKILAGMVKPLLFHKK

[2] = tested on: Oryctolagus cuniculus; test: Antiprogestational activity in estradiol benzoate-primed rabbit at 10 to 15 mg, sc administered qd for 5 days by anti-Clauberg assay in presence of progesterone; format: functional, organism-based
In short: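 Immature rabbits (six) were primed with estradiol benzoate for 6 days. Each compound (10–15 mg) was then given with progesterone (0.8 mg) in sesame oil, subcutaneously, once daily for 5 days. The read-out was uterine stimulation. NICHD ran the assay.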

[3] = Solubility of the compound in carbon tetrachloride; format: physicochemical
[4] = organism: Oryctolagus cuniculus; test: Progestational activity in immature rabbit assessed as uterine stimulation by Clauberg assay; format: functional

Activity [1]	solubility [3]	SMILES	Activity [2]	Activity [4]
2%	–	C#C[C@]1(O)CC[C@H]2[C@@H]3CCC4=CC(=O)CC[C@@H]4[C@H]3CC[C@@]21CCCO	inactive	–
206%	–	C#CC1(O)CC[C@H]2[C@@H]3CCC4=CC(=O)CC[C@@H]4[C@H]3CC[C@@]21CC (mixture of isomers)	–	–
–	Insoluble	COc1ccc2c(c1)CCC1=C2[C@@H]2C[C@]3(CCC2O)[C@@H](OC(C)=O)CC[C@@H]13 (stereo partly drawn)	–	–
2%	–	C#C[C@]1(O)CC[C@H]2[C@@H]3CCC4=CC(=O)CC[C@@H]4[C@H]3CC[C@@]21CCCOC(=O)CBr	inactive	–
126%	–	C#C[C@]1(O)CC[C@H]2[C@@H]3CCC4=CC(=O)CC[C@@H]4[C@H]3CC[C@@]21C	–	–
1%	–	C#C[C@]1(O)[C@H]2CCC[C@@]13CC[C@H]1[C@@H](CCC4=CC(=O)CC[C@@H]41)[C@@H]3C2 (racemic)	inactive	–
1%	–	C#C[C@]1(O)CC[C@H]2[C@@H]3CCC4=CC(=O)CC[C@@H]4[C@H]3CC[C@@]21CCCCl	inactive	–
–	–	C#C[C@]1(O)CC[C@H]2[C@@H]3CCC4=CC(=O)CC[C@@H]4[C@H]3CC[C@@]21CCCOC(C)=O	inactive	–
136%	–	C#C[C@]1(O)CC[C@H]2[C@@H]3CCC4=CC(=O)CC[C@@H]4[C@H]3[C@H]3CCC[C@]21C3 (racemic)	–	–
21%	–	C#C[C@]1(O)CC[C@H]2[C@@H]3CCC4=CC(=O)CC[C@@H]4[C@H]3CC[C@@]21CCC=O	inactive	5%

SMILES	Activity [1]	solubility [3]	Activity [2]	Activity [4]
C#C[C@]1(O)CC[C@H]2[C@@H]3CCC4=CC(=O)CC[C@@H]4[C@H]3[C@@H](C)C[C@@]21CC (racemic)	151%	–	–	–
C#C[C@]1(O)CC[C@H]2[C@@H]3CCC4=CC(=O)CC[C@@H]4[C@H]3[C@@H](C)C[C@@]21C	390%	–	–	–
